An excerpt weighted towards active compounds, which were near 2.9% of everything screened.
SIRT5 block – blocks human SIRT5 desuccinylation of peptide | Q9NXA8 | Purified SirT5, succinyl-peptide AMC, trypsin-coupled fluorescence | inhibition, % at 15 µM | 330,000 tested, 1.1% active; in the data active = inhibition above about 15%
Target sequence (Q9NXA8 whole entry, looked up): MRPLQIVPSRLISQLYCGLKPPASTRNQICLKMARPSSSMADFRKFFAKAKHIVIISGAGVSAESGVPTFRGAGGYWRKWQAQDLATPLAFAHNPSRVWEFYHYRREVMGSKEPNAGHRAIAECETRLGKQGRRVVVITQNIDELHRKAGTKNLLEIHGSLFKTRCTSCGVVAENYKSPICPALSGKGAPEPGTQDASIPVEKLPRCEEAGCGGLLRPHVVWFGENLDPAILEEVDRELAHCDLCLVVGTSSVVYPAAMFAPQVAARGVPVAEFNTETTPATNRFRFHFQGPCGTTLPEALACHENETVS
S100A4 inh HTS – S100A4-myosin IIA interaction inhibition. P26447. S100A4/TAMRA-MyoIIA peptide fluorescence polarization. inhibition, % at 10.7 µM. 360,000 tested, 0.14% active. AID 652163;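 active = mean inhibition of at least 70% across replicates, with every replicate also reaching that level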
Target sequence (P26447 whole entry, looked up): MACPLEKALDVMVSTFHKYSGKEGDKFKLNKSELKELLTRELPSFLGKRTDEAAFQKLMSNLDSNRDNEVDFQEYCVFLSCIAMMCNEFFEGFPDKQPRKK
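Test system: S100A4 monomer protein; Medium: HEPES pH 7.2 with CaCl2, KCl, NaCl, DTT, Triton; Probe or stimulus: TAMRA-labelled myosin IIA heavy-chain peptide probe, 5 nM; Doses: one dose per compound; Times: polarization read 5 min after assay mix addition, stable 5–60 min; Benchmarks: neutral control DMSO, positive control TFP.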
ERAP1 HTS inh – blocks human ERAP1 aminopeptidase activity | Q9NZ08 | recombinant ERAP1, Leu-AMC fluorescence, 60 min | inhibition, % at 10.7 µM | 340,000 tested, 0.15% active;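 active = mean replicate inhibition of at least 30%, or all replicates individually reaching that 30% level; inactive = mean below 30% and not every replicate reaching it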;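 note: 0% = neutral control wells and 100% = L-leucinethiol positive control wells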
DENV2 CPE – DENV2-induced cell death inhibition. AID 651640. CPE inhibition, % at 9.99 µM. 350,000 tested, 1.7% active. DENV2-infected cells, cytopathic effect rescue, plate reader; in the data active = CPE inhibition above about 20%, passing the limit was not always enough; tested in BHK-21 cells;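 note: 0% = median of neutral control wells and 100% = median of positive control wells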
CAL PDZ FP-1 – blocks peptide binding to the human CAL PDZ domain; Q9HD26; purified CAL PDZ, TMR-peptide fluorescence polarization, 1 h; inhibition, % at 24.9 µM; 300,000 tested, 0.92% active; AID 602252;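 active = mean inhibition of at least 30% with at least half of replicates also reaching 30%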;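 note: 0% = DMSO neutral control and 100% = excess unlabeled competitor peptide PRC23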
CAL PDZ FP-2 – blocks peptide binding to human CAL PDZ domain. Q9HD26. inhibition, % at 20 µM. AID 504414. purified CAL PDZ, TMR-peptide fluorescence polarization, 1 h. 330,000 tested, 0.02% active;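 active = highest replicate inhibition of at least 40%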;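 note: plate controls were DMSO neutral control wells for no effect and unlabeled competitor peptide control wells for full effect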
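Read-out basis: mP drop reported as inhibition | Assay system: Tagged CAL PDZ protein CerCALP, purified | Benchmarks: Unlabelled peptide for full inhibition, DMSO wells as neutral | Schedule: 1 h incubation at room temperature before polarization reading | Buffer or medium: Sodium phosphate/NaCl buffer pH 7.4 with TCEP, IgG, Thesit | Doses: Single point, 20 µM | Measured by: Fluorescence polarization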
The depositor's hits bear a star.

What do the screens show for `Cc1ccc(S(=O)(=O)N2CC[C@H]3[C@H](CO)Nc4ccc(Br)cc4[C@H]32)cc1`?
SIRT5 block: 1; S100A4 inh HTS: -6; ERAP1 HTS inh: 2; DENV2 CPE: 3

What do the screens show for `C[C@@H]1CN([C@H](C)CO)C(=O)c2cc(NS(=O)(=O)c3ccc(Cl)cc3)ccc2O[C@@H](C)CCCCO[C@@H]1CN(C)C(=O)C1CCCCC1`?
SIRT5 block: 8; S100A4 inh HTS: 11; ERAP1 HTS inh: 2; DENV2 CPE: -17

Results for COc1ccc(S(=O)(=O)N(C)C[C@H]2Oc3c(NC(=O)CCCCCC(=O)Nc4ccccc4N)cccc3C(=O)N([C@@H](C)CO)C[C@@H]2C)cc1 ?
SIRT5 block: 10; S100A4 inh HTS: -1; ERAP1 HTS inh: -2; DENV2 CPE: 32*

How did O=C(O)CC(C(=O)O)N1C(=O)/C(=C/C=C/c2ccco2)SC1=S (centres undefined) do in these assays?
SIRT5 block: 30*; S100A4 inh HTS: -20; ERAP1 HTS inh: 26; DENV2 CPE: 5; CAL PDZ FP-1: 1; CAL PDZ FP-2: -1

What do the screens show for `C[C@H](CO)N1C[C@H](C)[C@H](CN(C)CC2CC2)OCCCC[C@H](C)Oc2ccc(NC(=O)Nc3ccc(C(F)(F)F)cc3)cc2C1=O`?
S100A4 inh HTS: 0; ERAP1 HTS inh: 1; DENV2 CPE: 1

What do the screens show for `CCOc1cc(/C=C(\CC(=O)O)c2nc3ccccc3s2)ccc1OC`?
SIRT5 block: 3; S100A4 inh HTS: -2; ERAP1 HTS inh: 3; DENV2 CPE: 12; CAL PDZ FP-1: -4; CAL PDZ FP-2: -1

What do the screens show for `O=[N+]([O-])c1ccc(N2CCCC2)cc1NC1CC1`?
S100A4 inh HTS: 2; ERAP1 HTS inh: 7; DENV2 CPE: -1; CAL PDZ FP-1: 36*; CAL PDZ FP-2: -1

What do the screens show for `CCCNC(=O)[C@@H]1[C@@H](CO)[C@@H]2Cn3c(ccc(-c4cccnc4)c3=O)[C@@H]2N1Cc1cocn1`?
SIRT5 block: -8; S100A4 inh HTS: 6; ERAP1 HTS inh: -1; DENV2 CPE: -2

Results for CC1CCN(C(=O)CSc2nnc(CNC(=O)c3ccc(S(=O)(=O)N(C)C)cc3)o2)CC1 ?
SIRT5 block: 1; S100A4 inh HTS: -6; ERAP1 HTS inh: -1; DENV2 CPE: -9; CAL PDZ FP-1: 55*; CAL PDZ FP-2: 0

How did C[C@@H]1CN([C@@H](C)CO)C(=O)CCCn2cc(nn2)CO[C@@H]1CN(C)C(=O)Nc1cccc(Oc2ccccn2)c1 do in these assays?
SIRT5 block: 0; S100A4 inh HTS: 5; ERAP1 HTS inh: -2; DENV2 CPE: -3

What do the screens show for `CCN(CC)c1ccc(NC(=O)C2CC(=O)N(Cc3ccccc3)C2)cc1` (centres undefined)?
SIRT5 block: -1; S100A4 inh HTS: 3; ERAP1 HTS inh: -1; DENV2 CPE: -4; CAL PDZ FP-1: 101*; CAL PDZ FP-2: -1

How did CC(=O)N1[C@@H](CO)[C@@H](c2ccccc2)C12CN(Cc1nccs1)C2 do in these assays?
SIRT5 block: 0; S100A4 inh HTS: 1; ERAP1 HTS inh: -3; DENV2 CPE: 4

Results for C[C@@H]1CN([C@H](C)CO)C(=O)c2cc(NS(=O)(=O)c3ccc(Cl)cc3)ccc2O[C@@H](C)CCCCO[C@H]1CN(C)C(=O)Nc1ccc(C(F)(F)F)cc1 ?
SIRT5 block: 22*; S100A4 inh HTS: -7; ERAP1 HTS inh: 0; DENV2 CPE: 8

What do the screens show for `O=C(Cc1ccccn1)c1ccccc1`?
S100A4 inh HTS: -3; ERAP1 HTS inh: 0; DENV2 CPE: 50*; CAL PDZ FP-1: 1; CAL PDZ FP-2: 0

How did COc1ccc(S(=O)(=O)N2CCCCN3[C@@H](CO)[C@H](c4ccc(C#CC(C)C)cc4)[C@@H]3C2)cc1 do in these assays?
SIRT5 block: 15*; S100A4 inh HTS: -7; ERAP1 HTS inh: 0; DENV2 CPE: -25

Results for COc1ccc(NC(=O)Nc2ccc3c(c2)C(=O)N([C@@H](C)CO)C[C@@H](C)[C@@H](CN(C)Cc2ccccc2)OCCCC[C@H](C)O3)cc1 ?
SIRT5 block: 3; S100A4 inh HTS: -10; ERAP1 HTS inh: -2; DENV2 CPE: 42*

Results for COC(=O)[C@@]12C[C@@H](CC(=O)NCc3ccccc3)C(=O)N(Cc3ccccc3)C1=CCC(C)(C)C2 ?
SIRT5 block: 36*; S100A4 inh HTS: 4; ERAP1 HTS inh: 0; DENV2 CPE: -16

What do the screens show for `Cc1cc(C)cc(NC(=O)CSc2nc(=O)n(CCN3CCOCC3)c3c2CCCC3)c1`?
SIRT5 block: -4; S100A4 inh HTS: 0; ERAP1 HTS inh: 4; DENV2 CPE: -3; CAL PDZ FP-1: 52*; CAL PDZ FP-2: -1

What do the screens show for `C[C@@H]1CN([C@H](C)CO)C(=O)Cc2cc(N(C)C)ccc2O[C@H]1CN(C)Cc1ccc(C(F)(F)F)cc1`?
SIRT5 block: 7; S100A4 inh HTS: 2; ERAP1 HTS inh: -2; DENV2 CPE: -8

What do the screens show for `COc1ccc(NC(=O)N(C)C[C@H]2OCCCC[C@@H](C)Oc3ccc(NC(=O)NC4CCCCC4)cc3C(=O)N([C@H](C)CO)C[C@@H]2C)cc1`?
SIRT5 block: 4; S100A4 inh HTS: 134*; ERAP1 HTS inh: -5; DENV2 CPE: inconclusive

Results for O=[N+]([O-])c1ccccc1S(=O)(=O)Nc1ccc(S(=O)(=O)N2CCOCC2)cc1 ?
SIRT5 block: -3; S100A4 inh HTS: 0; ERAP1 HTS inh: -5; DENV2 CPE: 31*; CAL PDZ FP-1: -6; CAL PDZ FP-2: -3

How did COc1ccccc1CNc1ccc2nnc(CCNC(=O)c3ccccc3)n2n1 do in these assays?
SIRT5 block: 3; S100A4 inh HTS: 0; DENV2 CPE: 1; CAL PDZ FP-1: 54*; CAL PDZ FP-2: -2

Results for C[C@H]1CN([C@@H](C)CO)S(=O)(=O)c2ccc(C#Cc3ccncc3)cc2O[C@H]1CN(C)C(=O)C1CCOCC1 ?
SIRT5 block: -1; S100A4 inh HTS: -23; ERAP1 HTS inh: -1; DENV2 CPE: 13

Results for O=c1c2cc(F)ccc2sn1-c1ccccc1Cl ?
SIRT5 block: -2; S100A4 inh HTS: 0; ERAP1 HTS inh: 61*; DENV2 CPE: -3

How did Nc1nnc(CC(=O)N/N=C/c2ccc(-c3cccc(C(=O)O)c3)o2)s1 do in these assays?
SIRT5 block: 20*; S100A4 inh HTS: 0; ERAP1 HTS inh: 1; DENV2 CPE: 1; CAL PDZ FP-1: -5; CAL PDZ FP-2: -2

What do the screens show for `O=C(N[C@H]1CC[C@@H](CCn2cc(-c3ccc(F)cc3)nn2)O[C@H]1CO)c1cnccn1`?
SIRT5 block: 0; S100A4 inh HTS: -3; ERAP1 HTS inh: 5; DENV2 CPE: -6

What do the screens show for `CN1c2ccc(C3=CCCCC3)cc2[C@@H]2[C@@H](CCN2C(=O)C2CCCCC2)[C@H]1CO`?
SIRT5 block: -17; S100A4 inh HTS: 15; ERAP1 HTS inh: -2; DENV2 CPE: 0

Results for COCCCNc1oc(-c2ccccc2F)nc1C#N ?
S100A4 inh HTS: -7; ERAP1 HTS inh: -4; DENV2 CPE: 25*; CAL PDZ FP-1: -5; CAL PDZ FP-2: -1

What do the screens show for `CN1CCN(C(=O)C[C@@H]2C[C@H]3c4cc(NC(=O)NC5CCCC5)ccc4O[C@H]3[C@@H](CO)O2)CC1`?
SIRT5 block: -4; S100A4 inh HTS: -14; ERAP1 HTS inh: 0; DENV2 CPE: 4

High-throughput results (PubChem)
